Here are results for one compound from ChEMBL document CHEMBL5260822, “Structure-based design and synthesis of 2,4-diaminopyrimidines as EGFR L858R/T790M selective inhibitors for NSCLC” (Eur J Med Chem, 2017).

The structures appear in SMILES notation. pIC50: −log10 of the molar value. Calls of active or inactive are those of the source. No cut-off for these calls is given here.

The clearance is a measure of how efficiently the substance is removed, as volume per time. A high value points to a high capacity for elimination. A word on the half-life: it is how long it takes for the measured level to halve. The low end stands for rapid decline, the high end for slow decline. The term residual activity denotes the share of the control activity or signal that is left under treatment. Broadly, the pIC50 is the IC50 on a negative log10 scale, so that one unit is a factor of ten. The AUC is concentration integrated over time. Lower therefore signals less exposure. Broadly, the Cmax is the highest concentration seen after dosing.

Series [1] is described as follows: Oral bioavailability in Sprague-Dawley rat at 10 mg/kg and measured after 24 hrs by LC-MS/MS analysis. The following applies: in vivo. It counts as ADME, organism-based. The method, boiled down: (§1)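 Male Sprague–Dawley rats (190–220 g) dosed by oral gavage at 10 mg/kg in 5% DMSO / 95% HP-β-CD aqueous solution (20%); iv reference arm at 1 mg/kg. Blood sampled at 0.25, 0.5, 1, 2, 4, 6, 8 and 24 h, centrifuged (8000 × g, 6 min), and plasma quantified by LC–MS/MS.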

The nature of series [2]: Clearance in Sprague-Dawley rat at 1 mg/kg, iv and measured after 24 hrs by LC-MS/MS analysis. Type of series: ADME, organism-based. The following applies: in vivo.
Series [3] deals with T1, Epidermal growth factor receptor (Homo sapiens, UniProt P00533). The series is described as follows: Inhibition of EGFR phosphorylation in EGF-stimulated human A-431 cells harboring wild type EGFR at 100 nM and measured after 2 hrs by Western blot analysis. It counts as cell-based. The procedure, abridged:
(§2)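 Cells treated with compound for 2 h, then stimulated with EGF for 15 min and lysed. Lysates cleared at 12,000 × g (10 min, 4 °C), protein measured by Bradford assay, and equal amounts run on 8% SDS-PAGE and blotted to nitrocellulose. Probed for p-EGFR (Y1068), EGFR, p-ERK (T202/Y204), ERK, with tubulin or GAPDH as loading controls.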

The nature of series [4]: Volume of distribution at steady state in Sprague-Dawley rat at 1 mg/kg, iv and measured after 24 hrs by LC-MS/MS analysis. It counts as ADME, organism-based. The following applies: in vivo, read-out: Vdss.
A short description of series [5]: Toxicity in BALB/c nude mouse xenografted with human NCI-H1975 cells harboring EGFR L858R/T790M mutant assessed as mortality at 15 to 30 mg/kg, po for 18 days. The following applies: in vivo, 432 h, dose 15-30 mg/kg, time 18 day. Type of series: organism-based. The method, boiled down: (§3)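 Female BALB/cA nu/nu mice were given 1 × 10^6 H1975 cells in 0.1 mL PBS subcutaneously in the right flank. At an average tumour volume of 100 mm3 (about 18 days post-implantation) they were randomised, n = 6 per group. Groups received 15 or 30 mg/kg/day for 18 consecutive days or vehicle. Mice were kept at constant room temperature, 12/12-h light/dark, with standard diet and water ad lib.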

The test system of series [6] is NCI-H1975. The series is described as follows: Inhibition of Erk signalling in EGF-stimulated human NCI-H1975 cells harboring EGFR L858R/T790M double mutant assessed as decrease in p-ERK level at 0.1 to 100 nM and measured after 2 hrs by Western blot analysis. The following applies: dose 0.1-100 nM. It counts as cell-based. The method, boiled down: as §2
(In general: In western blotting, separated proteins are transferred to a membrane and probed.)

Series [7] is described as follows: Half life in Sprague-Dawley rat at 1 mg/kg, iv and measured after 24 hrs by LC-MS/MS analysis. It counts as ADME, organism-based. Particulars: in vivo.
For series [8], the target named is MAP kinase-interacting serine/threonine-protein kinase 2 (Homo sapiens) (UniProt Q9HBH9). Briefly: Inhibition of MKNK2 (unknown origin) at 1000 nM by DiscoverX KINOMEscan assay relative to control; values are per cent of control.
In series [9] the test system is NCI-H1975. Briefly: Inhibition of Akt signalling in EGF-stimulated human NCI-H1975 cells harboring EGFR L858R/T790M double mutant assessed as […] at 0.1 to 100 nM and measured after 2 hrs by Western blot analysis. Type of series: cell-based. Particulars: dose 0.1-100 nM.
Series [10] addresses Epidermal growth factor receptor (Homo sapiens, UniProt P00533, L858R/T790M). Briefly: Inhibition of EGFR L858R/T790M mutant (unknown origin) expressed in baculovirus expression system by ELISA. (In general: An ELISA detects its analyte on a solid surface through an enzyme-linked reagent.)
For a further series, the system named is A-431. The series is described as follows: Antiproliferative activity against human A-431 cells harboring wild type EGFR assessed as inhibition of cell proliferation incubated for 72 hrs by sulforhodamine B colorimetric assay. It counts as functional, cell-based. The following applies: A-431, 72 h. A general note: Sulforhodamine B stains cellular protein and so reports cell mass.

For series [11], the system named is Epidermal growth factor receptor (Homo sapiens), P00533 [L858R,T790M]. Particulars: NCI-H1975, dose 10.0 nM, time 2.0 hrs.
Sequence of Epidermal growth factor receptor (Homo sapiens), P00533 [L858R,T790M] (P00533 whole entry T790M/L858R, looked up): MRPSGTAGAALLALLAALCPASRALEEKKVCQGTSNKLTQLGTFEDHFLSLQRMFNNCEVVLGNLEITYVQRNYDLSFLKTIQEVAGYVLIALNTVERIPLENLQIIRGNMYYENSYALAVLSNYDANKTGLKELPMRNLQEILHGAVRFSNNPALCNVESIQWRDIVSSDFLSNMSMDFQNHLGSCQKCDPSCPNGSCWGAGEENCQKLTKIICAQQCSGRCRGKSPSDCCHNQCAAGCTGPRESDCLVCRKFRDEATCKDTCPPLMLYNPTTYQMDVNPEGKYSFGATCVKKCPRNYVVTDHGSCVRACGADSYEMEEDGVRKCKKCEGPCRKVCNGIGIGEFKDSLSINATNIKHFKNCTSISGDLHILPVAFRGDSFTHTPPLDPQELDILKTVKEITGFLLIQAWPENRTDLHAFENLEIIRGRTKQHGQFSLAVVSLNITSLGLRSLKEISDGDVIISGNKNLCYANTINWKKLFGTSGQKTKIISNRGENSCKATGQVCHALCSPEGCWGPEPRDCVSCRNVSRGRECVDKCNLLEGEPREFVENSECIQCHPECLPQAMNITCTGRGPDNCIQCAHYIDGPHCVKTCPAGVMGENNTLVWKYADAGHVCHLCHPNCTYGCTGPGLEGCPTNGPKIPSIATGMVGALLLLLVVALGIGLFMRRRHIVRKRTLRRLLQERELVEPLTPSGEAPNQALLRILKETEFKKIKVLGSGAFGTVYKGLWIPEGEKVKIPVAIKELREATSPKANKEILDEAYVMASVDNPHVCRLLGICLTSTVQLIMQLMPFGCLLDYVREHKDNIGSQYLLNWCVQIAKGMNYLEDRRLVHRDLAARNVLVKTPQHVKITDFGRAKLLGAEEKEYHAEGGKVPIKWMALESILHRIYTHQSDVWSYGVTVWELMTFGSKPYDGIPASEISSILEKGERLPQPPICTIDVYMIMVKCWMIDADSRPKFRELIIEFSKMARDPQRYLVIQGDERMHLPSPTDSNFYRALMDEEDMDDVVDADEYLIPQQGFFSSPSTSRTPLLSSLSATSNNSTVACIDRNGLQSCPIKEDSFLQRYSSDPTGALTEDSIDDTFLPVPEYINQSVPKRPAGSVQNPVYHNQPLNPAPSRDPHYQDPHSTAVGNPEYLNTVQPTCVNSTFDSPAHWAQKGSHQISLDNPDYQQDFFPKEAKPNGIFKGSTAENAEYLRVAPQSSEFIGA
Series [12] is described as follows: AUC (0 to infinity) in Sprague-Dawley rat at 1 mg/kg, iv and measured after 24 hrs by LC-MS/MS analysis. Particulars: in vivo. It counts as ADME, organism-based. Also noted: time 24 hrs, dose 1 mg/kg, route iv.
Series [13] has as its system Epidermal growth factor receptor (Homo sapiens), P00533 [L858R,T790M]. Briefly: In vivo inhibition of EGFR in BALB/c nude mouse xenografted with human NCI-H1975 cells harboring EGFR L858R/T790M mutant assessed as decrease in phosphorylated-EGFR level at 15 to 30 mg/kg, po for 18 days by western blot analysis. Particulars: dose 15-30 mg/kg, time 18.0 day. It counts as functional, organism-based.

Series [14] in a line: Cmax in Sprague-Dawley rat at 10 mg/kg, po and measured after 24 hrs by LC-MS/MS analysis. It counts as ADME, organism-based. Also noted: dose 10 mg/kg, time 24 hrs, route po. The following applies: in vivo. The method, boiled down:
as §1

Series [15] in a line: Toxicity in BALB/c nude mouse xenografted with human NCI-H1975 cells harboring EGFR L858R/T790M mutant assessed as morphological changes in heart at 15 to 30 mg/kg, po for 18 days by hematoxylin and eosin staining based microscopic analysis. Type of series: organism-based. Particulars: in vivo, 432 h, dose 15-30 mg/kg, time 18 day. The procedure, abridged:
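H1975 subcutaneous xenografts were grown in female BALB/cA nu/nu mice (n = 6 per group), dosed at 15 or 30 mg/kg/day for 18 days or with vehicle. At the end the mice were sacrificed. Heart, kidney and liver were harvested, processed and stained with hematoxylin and eosin for routine histological examination.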

Series [16] concerns the target T1, Epidermal growth factor receptor. The series is described as follows: Inhibition of wild type EGFR (unknown origin) expressed in baculovirus expression system by ELISA.
Series [17] is described as follows: Toxicity in BALB/c nude mouse xenografted with human NCI-H1975 cells harboring EGFR L858R/T790M mutant assessed as body weight loss at 15 to 30 mg/kg, po for 18 days. The following applies: in vivo, 432 h, dose 15-30 mg/kg, time 18 day. It counts as organism-based. The procedure, abridged:
as §3

In series [18] the test system is NCI-H1975. Briefly: Antitumor activity against human NCI-H1975 cells harboring EGFR L858R/T790M mutant xenografted in BALB/c nude mouse assessed as tumor cell proliferation at 15 to 30 mg/kg, po for 18 days by Ki-67 staining based immunohistochemical analysis. Particulars: dose 15-30 mg/kg, time 18.0 day. It counts as functional, organism-based. The method, boiled down:
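H1975 xenograft tumors from nude mice (n = 6/group, daily dosing 18 days) were harvested, fixed in 10% formalin, paraffin-embedded and cut into 5 µm sections. Sections deparaffinized and incubated with primary anti-Ki-67 antibody at room temperature; immunoreactivity visualized with DAB.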

Series [19] addresses Receptor tyrosine-protein kinase erbB-4 (Homo sapiens) (UniProt Q15303). The series is described as follows: Inhibition of ERBB4 (unknown origin) at 1000 nM by DiscoverX KINOMEscan assay relative to control; values are per cent of control.
In series [20] the target is Insulin-like growth factor 1 receptor (Homo sapiens) (UniProt P08069). Briefly: Inhibition of IGF1R (unknown origin) at 1000 nM by DiscoverX KINOMEscan assay relative to control; values are per cent of control.
Sequence of Insulin-like growth factor 1 receptor (Homo sapiens) (P08069 31-736 limits assumed): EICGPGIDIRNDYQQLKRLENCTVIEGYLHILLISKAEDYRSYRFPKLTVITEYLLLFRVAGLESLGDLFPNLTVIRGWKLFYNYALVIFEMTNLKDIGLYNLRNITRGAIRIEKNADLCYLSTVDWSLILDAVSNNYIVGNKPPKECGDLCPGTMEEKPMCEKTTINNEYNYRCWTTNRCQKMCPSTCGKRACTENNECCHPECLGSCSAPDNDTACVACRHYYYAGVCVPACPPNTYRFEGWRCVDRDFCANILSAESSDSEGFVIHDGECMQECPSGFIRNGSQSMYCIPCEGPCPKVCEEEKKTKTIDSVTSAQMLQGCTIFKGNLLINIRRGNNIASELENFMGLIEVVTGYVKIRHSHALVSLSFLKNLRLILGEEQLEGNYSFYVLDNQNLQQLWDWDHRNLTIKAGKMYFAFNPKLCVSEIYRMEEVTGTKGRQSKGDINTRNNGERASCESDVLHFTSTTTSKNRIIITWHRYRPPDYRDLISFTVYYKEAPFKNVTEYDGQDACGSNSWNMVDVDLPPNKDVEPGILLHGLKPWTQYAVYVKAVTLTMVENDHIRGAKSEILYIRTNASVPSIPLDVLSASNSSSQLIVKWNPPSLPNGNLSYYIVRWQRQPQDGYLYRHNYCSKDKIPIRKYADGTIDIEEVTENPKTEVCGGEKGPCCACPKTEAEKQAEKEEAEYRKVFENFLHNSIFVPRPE
Sequence of Insulin-like growth factor 1 receptor (Homo sapiens) (P08069 741-1367 limits assumed): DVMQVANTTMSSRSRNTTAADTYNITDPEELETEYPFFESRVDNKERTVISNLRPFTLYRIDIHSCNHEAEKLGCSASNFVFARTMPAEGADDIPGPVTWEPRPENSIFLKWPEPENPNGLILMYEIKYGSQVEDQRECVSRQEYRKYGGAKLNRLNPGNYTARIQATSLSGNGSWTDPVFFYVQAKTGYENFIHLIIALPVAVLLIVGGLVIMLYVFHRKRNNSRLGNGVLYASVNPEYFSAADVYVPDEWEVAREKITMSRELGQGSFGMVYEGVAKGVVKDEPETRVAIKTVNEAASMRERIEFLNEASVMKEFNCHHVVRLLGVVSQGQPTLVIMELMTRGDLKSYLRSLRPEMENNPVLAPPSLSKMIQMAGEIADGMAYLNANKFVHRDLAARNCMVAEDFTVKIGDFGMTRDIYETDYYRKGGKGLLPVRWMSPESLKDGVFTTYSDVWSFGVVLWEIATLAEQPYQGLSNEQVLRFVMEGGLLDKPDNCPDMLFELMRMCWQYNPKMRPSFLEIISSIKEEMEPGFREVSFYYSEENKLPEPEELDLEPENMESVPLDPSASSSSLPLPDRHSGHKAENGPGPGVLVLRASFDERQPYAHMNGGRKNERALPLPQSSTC
Series [21] concerns the target Insulin receptor (Homo sapiens) (UniProt P06213). Briefly: Inhibition of INSR (unknown origin) at 1000 nM by DiscoverX KINOMEscan assay relative to control; values are per cent of control.
For series [22], the target named is ALK tyrosine kinase receptor (Homo sapiens) (UniProt Q9UM73). The series is described as follows: Inhibition of ALK (unknown origin) at 1000 nM by DiscoverX KINOMEscan assay relative to control; values are per cent of control.

T1 sequence (P00533 whole entry): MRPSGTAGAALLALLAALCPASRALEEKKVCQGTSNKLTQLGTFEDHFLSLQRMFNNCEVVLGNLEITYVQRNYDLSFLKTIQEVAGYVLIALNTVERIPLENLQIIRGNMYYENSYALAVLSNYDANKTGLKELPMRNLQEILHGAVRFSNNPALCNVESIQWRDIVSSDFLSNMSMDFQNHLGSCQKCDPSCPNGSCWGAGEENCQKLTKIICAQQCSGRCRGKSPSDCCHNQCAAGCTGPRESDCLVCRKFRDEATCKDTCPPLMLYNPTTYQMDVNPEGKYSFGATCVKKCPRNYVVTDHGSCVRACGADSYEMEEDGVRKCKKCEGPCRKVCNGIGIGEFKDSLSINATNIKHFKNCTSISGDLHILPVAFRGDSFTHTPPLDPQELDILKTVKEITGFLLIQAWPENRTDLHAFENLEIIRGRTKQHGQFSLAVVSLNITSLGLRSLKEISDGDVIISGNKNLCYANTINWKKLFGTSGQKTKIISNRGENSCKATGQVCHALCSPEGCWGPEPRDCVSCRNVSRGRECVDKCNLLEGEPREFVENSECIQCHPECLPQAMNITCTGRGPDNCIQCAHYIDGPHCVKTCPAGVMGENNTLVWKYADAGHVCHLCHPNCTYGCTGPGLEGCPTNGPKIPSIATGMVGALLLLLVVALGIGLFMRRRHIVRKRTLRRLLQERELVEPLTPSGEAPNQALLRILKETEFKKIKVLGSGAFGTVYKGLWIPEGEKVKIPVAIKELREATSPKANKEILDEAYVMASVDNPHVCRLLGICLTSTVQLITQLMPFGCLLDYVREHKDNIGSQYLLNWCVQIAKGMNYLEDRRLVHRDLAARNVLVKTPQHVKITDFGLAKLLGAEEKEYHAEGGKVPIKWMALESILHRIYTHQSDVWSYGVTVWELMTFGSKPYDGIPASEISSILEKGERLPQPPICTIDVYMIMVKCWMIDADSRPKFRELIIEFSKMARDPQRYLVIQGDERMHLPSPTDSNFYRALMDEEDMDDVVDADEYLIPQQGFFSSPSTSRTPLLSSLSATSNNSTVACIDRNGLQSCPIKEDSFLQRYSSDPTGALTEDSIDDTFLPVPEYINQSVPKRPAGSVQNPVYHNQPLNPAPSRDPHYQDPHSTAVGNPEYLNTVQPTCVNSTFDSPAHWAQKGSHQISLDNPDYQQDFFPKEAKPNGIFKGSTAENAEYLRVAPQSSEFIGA
Sequence of Insulin receptor (Homo sapiens) (P06213 28-758 limits assumed): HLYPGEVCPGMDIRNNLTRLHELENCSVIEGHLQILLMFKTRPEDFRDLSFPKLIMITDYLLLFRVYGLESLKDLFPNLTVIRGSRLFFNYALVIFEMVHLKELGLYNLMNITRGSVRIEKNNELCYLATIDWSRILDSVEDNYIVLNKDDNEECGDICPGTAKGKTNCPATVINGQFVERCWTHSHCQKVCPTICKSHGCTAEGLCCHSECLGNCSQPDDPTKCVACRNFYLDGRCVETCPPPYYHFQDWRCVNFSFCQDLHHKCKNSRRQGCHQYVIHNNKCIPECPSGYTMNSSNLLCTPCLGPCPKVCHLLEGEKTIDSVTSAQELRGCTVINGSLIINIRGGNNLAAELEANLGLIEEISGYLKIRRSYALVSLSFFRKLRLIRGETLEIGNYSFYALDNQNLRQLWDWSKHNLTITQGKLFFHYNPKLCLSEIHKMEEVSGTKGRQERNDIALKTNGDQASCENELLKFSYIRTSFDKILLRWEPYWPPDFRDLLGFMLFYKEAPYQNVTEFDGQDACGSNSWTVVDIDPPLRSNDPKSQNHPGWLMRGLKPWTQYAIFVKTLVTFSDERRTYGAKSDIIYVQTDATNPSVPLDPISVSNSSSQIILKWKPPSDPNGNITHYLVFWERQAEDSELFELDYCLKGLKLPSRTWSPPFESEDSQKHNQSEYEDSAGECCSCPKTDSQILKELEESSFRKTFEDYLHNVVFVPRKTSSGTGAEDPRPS
Sequence of Insulin receptor (Homo sapiens) (P06213 763-1382 limits assumed): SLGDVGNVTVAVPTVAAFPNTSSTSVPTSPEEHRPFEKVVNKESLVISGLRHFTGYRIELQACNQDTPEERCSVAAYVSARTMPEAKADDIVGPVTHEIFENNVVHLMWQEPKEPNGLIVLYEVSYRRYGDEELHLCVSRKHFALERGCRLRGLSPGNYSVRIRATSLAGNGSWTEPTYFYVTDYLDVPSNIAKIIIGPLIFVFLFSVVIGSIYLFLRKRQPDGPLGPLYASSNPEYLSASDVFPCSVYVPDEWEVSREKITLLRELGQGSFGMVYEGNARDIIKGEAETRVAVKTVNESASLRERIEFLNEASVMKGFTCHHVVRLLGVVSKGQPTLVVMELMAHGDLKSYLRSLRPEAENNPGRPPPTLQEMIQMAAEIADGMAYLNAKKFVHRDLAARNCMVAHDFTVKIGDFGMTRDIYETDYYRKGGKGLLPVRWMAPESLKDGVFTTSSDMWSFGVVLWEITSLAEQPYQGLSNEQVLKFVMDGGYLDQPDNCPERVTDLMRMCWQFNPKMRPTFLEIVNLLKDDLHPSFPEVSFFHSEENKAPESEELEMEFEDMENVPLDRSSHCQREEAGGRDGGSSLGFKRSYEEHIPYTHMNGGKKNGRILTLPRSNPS

Consider `C=CC(=O)Nc1cc(Nc2ncc(Br)c(Nc3ccc4ccn(C)c4c3)n2)c(OC)cc1N1CCN(C)CC1`, for which, in series [1], the F turned out to be 52.3%. Further, the clearance in [2] is 32.6 mL/min/kg. In [3], the inhibition result was “inactive”. In addition, in series [4], the Vd was found to be 6.56 L/kg. Also, the Activity entry in series [5], in [15] and in [17] was “Non-Toxic” each time. Besides, the inhibition result in the series with NCI-H1975 [6] and in the series on NCI-H1975 [9] was “Dose-Dependent Effect” each time. For the same compound, in series [7], the half-life was 3.47 h. Besides, the residual activity in series [8] was under 10%; in [19], under 10%; in series [20], over 35%; in series [21], under 10%; in [22], under 10%. Moreover, the values for the pIC50 (in series [10]; in the series on A-431; in series [16]) were 8.39, 5.77 and 6.55, respectively. In addition, the inhibition entry in series [11] and in [13] was “Active” throughout. The AUC in [12] was 515 ng·h/mL. Further, the Cmax in series [14] was determined as 636 ng/mL. The outcome in the series on NCI-H1975 [18] was Active.
